Values after ≈ are worked out from the molar mass of the structure shown. Active and inactive are the calls of the source. No cut-off for these calls is given here.
Legend:
[1] = system: Mycobacterium tuberculosis; assay: Bactericidal activity against Mycobacterium tuberculosis infected in human THP1 cells at 1 ug/ml for 7 days; format: functional, THP-1
Procedure, shortened: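 Adherent THP-1 macrophages infected with Mtb were exposed to compound at 1 μg/mL for 7 days at 37 °C. Kill was expressed as log reduction versus the untreated control.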

[2] = system: Mycobacterium tuberculosis; assay: Antimycobacterial activity against Mycobacterium tuberculosis infected in aminobenzotriazole-pretreated BALB/c mouse chronic tuberculosis model assessed as reduction in log10CFU at 240 mg/kg, po bid for 20 days; format: functional, organism-based; set-up: dose 240 mg/kg
Procedure, shortened: (§1)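 Aerosol-infected BALB/c mice in BSL3, three per group. Treatment began 3 days (acute) or 4 weeks (chronic) after infection. ABT 100 mg/kg po in water was given 2 h before oral gavage of compound in 5% dextrose (pH 4−5 with acetic acid), 10 mL/kg, twice daily at 8 h intervals. Courses were 20 days (7 days/week) or 8 weeks (6 days/week). Lung homogenates were plated on 7H11 for cfu.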

[3] = target: DNA gyrase subunit A/DNA gyrase subunit B (Mycobacterium tuberculosis (strain ATCC 25618 / H37Rv), UniProt P9WG45+P9WG47); assay: Inhibition of Mycobacterium tuberculosis H37Rv DNA gyrase holoenzyme-mediated supercoiling of pBR322 DNA after 90 mins by agarose gel electrophoresis
[4] = system: Mycobacterium tuberculosis; assay: Antimycobacterial activity against wild-type Mycobacterium tuberculosis H37Rv ATCC 27294 after 16 to 18 days by BACTEC 7H12B microdilution method; format: functional
[5] = Fraction unbound in aminobenzotriazole-pretreated BALB/c mouse plasma infected with Mycobacterium tuberculosis by LC-MS/MS analysis; format: ADME, cell-free
[6] = system: Mycobacterium tuberculosis; assay: Antimycobacterial activity against Mycobacterium tuberculosis infected in aminobenzotriazole-pretreated BALB/c mouse acute tuberculosis model assessed as reduction in bacterial burden at 80 to 160 mg/kg, po bid for 20 days; format: functional, organism-based; procedure, shortened: as §1
[7] = system: Mus musculus; assay: fT>MIC in BALB/c mouse infected with Mycobacterium tuberculosis at 160 mg/kg, po
Procedure, shortened: (§2)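 PK was measured in infected, ABT-pretreated mice during efficacy dosing (oral, 5% dextrose pH 4−5) on day 18 or 19. Saphenous blood was taken at 5, 15 and 30 min and 1, 2, 4 and 6 h. Plasma was precipitated with acetonitrile and analysed by LC−MS/MS. AUC came from noncompartmental analysis; free AUC/MIC and %free T>MIC used the unbound fraction and MIC.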

[8] = Apparent permeability from basolateral to apical side in human Caco2 cells; format: ADME, cell-based; settings: Caco-2
[9] = Apparent permeability from apical to basolateral side in human Caco2 cells; format: ADME, cell-based; settings: Caco-2
[10] = Octanol-sodium phosphate buffer partition coefficient, log D of the compound at 10 mM at pH 7.4 by shake-flask method; format: physicochemical
[11] = system: Mus musculus; assay: fT>MIC in BALB/c mouse infected with Mycobacterium tuberculosis at 80 mg/kg, po; procedure, shortened: as §2
[12] = system: Mycobacterium tuberculosis; assay: Antimycobacterial activity against Mycobacterium tuberculosis infected in aminobenzotriazole-pretreated BALB/c mouse acute tuberculosis model assessed as reduction in log10CFU at 160 mg/kg, po bid for 20 days; format: functional; procedure, shortened: as §1
[13] = Oral bioavailability in rat at 40 mg/kg by LC-MS/MS analysis; format: ADME, organism-based; settings: in vivo
Procedure, shortened: (§3)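 Rats were dosed with the 5% dextrose (pH 4−5) formulation, 5 mg/kg iv and 40 mg/kg po. Plasma was precipitated with acetonitrile and analysed by LC−MS/MS with a carbamazepine internal standard. Parameters were derived by noncompartmental analysis.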

[14] = Clearance in rat at 40 mg/kg, po and 5 mg/kg, iv by LC-MS/MS analysis; format: ADME, organism-based; settings: in vivo; procedure, shortened: as §3
[15] = system: Mycobacterium tuberculosis; assay: Bactericidal activity against Mycobacterium tuberculosis H37Rv after 10 days by time kill assay; format: functional, organism-based
Procedure, shortened: (§4)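 Time-kill in 7H9 broth with 0.2% glycerol, 0.05% Tween 80 and 10% ADC. Serial 2-fold dilutions were added to ~3 × 10^7 cfu/mL H37Rv at 37 °C. Aliquots were plated on 7H11 at days 0, 3, 7 and 10, and plates were incubated up to 28 days at 37 °C, 5% CO2, humidified. Results are given as log10 cfu per concentration.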

[16] = Ratio of fAUC in aminobenzotriazole-pretreated Mycobacterium tuberculosis infected BALB/c mouse at 80 mg/kg, po to MIC for wild-type Mycobacterium tuberculosis H37Rv ATCC 27294; procedure, shortened: as §2
[17] = system: Mycobacterium tuberculosis; assay: Bactericidal activity against Mycobacterium tuberculosis H37Rv assessed as reduction in log10CFU at 0.01 to 2 ug/ml after 10 days by time kill assay; format: functional; procedure, shortened: as §4
[18] = system: Mycobacterium tuberculosis; assay: Bactericidal activity against Mycobacterium tuberculosis H37Rv at 0.01 to 2 ug/ml by time kill assay; format: functional, organism-based; settings: TDE = time-dependent effect; procedure, shortened: as §4
[19] = target: T1, DNA gyrase subunit A/DNA gyrase subunit B (Mycobacterium tuberculosis (strain ATCC 25618 / H37Rv)) (UniProt P9WG45+P9WG47); assay: Inhibition of Mycobacterium tuberculosis H37Rv DNA gyrase holoenzyme using pBR322 DNA as substrate assessed as intact DNA level at 0.02 to 11 uM after 60 mins by cleavable complex assay relative to control; set-up: scale not given: the % may be the effect or the level left
Procedure, shortened: (§5)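 Reactions were started with DNA and run 60 min at 37 °C, then stopped with proteinase K/SDS for 1 h at 37 °C. Products were resolved on 0.8% agarose with ethidium for 16 h at 1 V/cm, and nicked, linear and supercoiled forms were quantified.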

[20] = target: T1, DNA gyrase subunit A/DNA gyrase subunit B (Mycobacterium tuberculosis (strain ATCC 25618 / H37Rv)); assay: Inhibition of Mycobacterium tuberculosis H37Rv DNA gyrase holoenzyme using pBR322 DNA as substrate assessed as single stranded nicked DNA level at 0.02 to 11 uM after 60 mins by cleavable complex assay relative to control; set-up: scale not given: the % may be the effect or the level left; procedure, shortened: as §5
[21] = Ratio of fAUC in aminobenzotriazole-pretreated Mycobacterium tuberculosis infected BALB/c mouse at 20 mg/kg, po to MIC for wild-type Mycobacterium tuberculosis H37Rv ATCC 27294; procedure, shortened: as §2
[22] = system: Mus musculus; assay: fT>MIC in BALB/c mouse infected with Mycobacterium tuberculosis at 20 mg/kg, po; procedure, shortened: as §2
[23] = system: Mycobacterium tuberculosis; assay: Antimycobacterial activity against Mycobacterium tuberculosis infected in aminobenzotriazole-pretreated BALB/c mouse chronic tuberculosis model assessed as reduction in log10CFU at 40 to 80 mg/kg, po bid for 20 days; format: functional; settings: dose mg/kg 40-80; procedure, shortened: as §1
[24] = target: T1, DNA gyrase subunit A/DNA gyrase subunit B (Mycobacterium tuberculosis (strain ATCC 25618 / H37Rv)); assay: Inhibition of Mycobacterium tuberculosis H37Rv DNA gyrase holoenzyme using pBR322 DNA as substrate assessed as increase in single-strand cleaved plasmid DNA level after 60 mins by cleavable complex assay relative to control; procedure, shortened: as §5
[25] = target: Voltage-gated inwardly rectifying potassium channel KCNH2 (Homo sapiens, UniProt Q12809); assay: Inhibition of human ERG by patch clamp electrophysiological analysis
[26] = system: Mycobacterium tuberculosis; assay: Antimycobacterial activity against Mycobacterium tuberculosis infected in aminobenzotriazole-pretreated BALB/c mouse chronic tuberculosis model assessed as reduction in log10CFU at 40 to 80 mg/kg, po bid for 8 weeks; format: functional, organism-based; procedure, shortened: as §1

Sequence of DNA gyrase subunit A/DNA gyrase subunit B (P9WG45 whole entry): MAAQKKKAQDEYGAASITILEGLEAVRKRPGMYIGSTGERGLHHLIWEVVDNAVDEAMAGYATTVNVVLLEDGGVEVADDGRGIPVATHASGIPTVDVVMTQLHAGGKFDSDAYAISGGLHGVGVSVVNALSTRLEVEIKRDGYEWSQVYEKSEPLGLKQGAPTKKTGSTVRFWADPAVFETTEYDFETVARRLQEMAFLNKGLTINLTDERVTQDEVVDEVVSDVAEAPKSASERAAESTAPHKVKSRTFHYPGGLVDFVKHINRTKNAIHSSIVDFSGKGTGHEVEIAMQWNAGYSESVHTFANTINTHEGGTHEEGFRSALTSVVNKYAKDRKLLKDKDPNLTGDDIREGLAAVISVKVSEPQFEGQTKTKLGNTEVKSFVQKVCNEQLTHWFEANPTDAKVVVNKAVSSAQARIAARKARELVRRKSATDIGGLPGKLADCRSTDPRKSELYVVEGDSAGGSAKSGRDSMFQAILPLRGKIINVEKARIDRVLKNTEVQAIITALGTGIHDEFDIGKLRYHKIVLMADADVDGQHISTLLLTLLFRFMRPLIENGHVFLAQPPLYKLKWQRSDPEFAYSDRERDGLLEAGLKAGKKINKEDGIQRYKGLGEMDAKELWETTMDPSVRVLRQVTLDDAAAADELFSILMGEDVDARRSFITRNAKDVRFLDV
Sequence of DNA gyrase subunit A/DNA gyrase subunit B (P9WG47 whole entry): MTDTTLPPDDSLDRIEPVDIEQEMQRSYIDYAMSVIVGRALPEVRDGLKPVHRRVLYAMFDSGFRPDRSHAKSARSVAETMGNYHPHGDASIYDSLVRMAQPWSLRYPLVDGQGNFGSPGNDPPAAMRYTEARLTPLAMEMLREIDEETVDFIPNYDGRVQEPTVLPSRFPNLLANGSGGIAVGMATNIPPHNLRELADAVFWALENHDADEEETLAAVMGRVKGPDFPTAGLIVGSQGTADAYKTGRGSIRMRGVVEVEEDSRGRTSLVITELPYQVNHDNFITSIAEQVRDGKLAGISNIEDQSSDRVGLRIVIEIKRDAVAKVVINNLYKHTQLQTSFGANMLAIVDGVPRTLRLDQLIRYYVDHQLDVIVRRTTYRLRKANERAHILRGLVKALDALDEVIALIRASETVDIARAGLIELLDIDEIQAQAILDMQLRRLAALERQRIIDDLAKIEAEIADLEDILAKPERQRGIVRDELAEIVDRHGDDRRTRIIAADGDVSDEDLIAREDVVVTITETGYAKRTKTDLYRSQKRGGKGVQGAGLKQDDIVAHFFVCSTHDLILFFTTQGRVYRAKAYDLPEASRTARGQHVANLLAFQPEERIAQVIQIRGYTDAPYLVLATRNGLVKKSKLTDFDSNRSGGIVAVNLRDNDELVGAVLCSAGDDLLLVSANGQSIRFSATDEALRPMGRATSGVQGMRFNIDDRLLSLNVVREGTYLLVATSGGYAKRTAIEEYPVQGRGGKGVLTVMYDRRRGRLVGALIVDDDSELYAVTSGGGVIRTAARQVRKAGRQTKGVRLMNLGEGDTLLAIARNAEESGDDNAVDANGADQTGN
Sequence of Voltage-gated inwardly rectifying potassium channel KCNH2 (Q12809 whole entry): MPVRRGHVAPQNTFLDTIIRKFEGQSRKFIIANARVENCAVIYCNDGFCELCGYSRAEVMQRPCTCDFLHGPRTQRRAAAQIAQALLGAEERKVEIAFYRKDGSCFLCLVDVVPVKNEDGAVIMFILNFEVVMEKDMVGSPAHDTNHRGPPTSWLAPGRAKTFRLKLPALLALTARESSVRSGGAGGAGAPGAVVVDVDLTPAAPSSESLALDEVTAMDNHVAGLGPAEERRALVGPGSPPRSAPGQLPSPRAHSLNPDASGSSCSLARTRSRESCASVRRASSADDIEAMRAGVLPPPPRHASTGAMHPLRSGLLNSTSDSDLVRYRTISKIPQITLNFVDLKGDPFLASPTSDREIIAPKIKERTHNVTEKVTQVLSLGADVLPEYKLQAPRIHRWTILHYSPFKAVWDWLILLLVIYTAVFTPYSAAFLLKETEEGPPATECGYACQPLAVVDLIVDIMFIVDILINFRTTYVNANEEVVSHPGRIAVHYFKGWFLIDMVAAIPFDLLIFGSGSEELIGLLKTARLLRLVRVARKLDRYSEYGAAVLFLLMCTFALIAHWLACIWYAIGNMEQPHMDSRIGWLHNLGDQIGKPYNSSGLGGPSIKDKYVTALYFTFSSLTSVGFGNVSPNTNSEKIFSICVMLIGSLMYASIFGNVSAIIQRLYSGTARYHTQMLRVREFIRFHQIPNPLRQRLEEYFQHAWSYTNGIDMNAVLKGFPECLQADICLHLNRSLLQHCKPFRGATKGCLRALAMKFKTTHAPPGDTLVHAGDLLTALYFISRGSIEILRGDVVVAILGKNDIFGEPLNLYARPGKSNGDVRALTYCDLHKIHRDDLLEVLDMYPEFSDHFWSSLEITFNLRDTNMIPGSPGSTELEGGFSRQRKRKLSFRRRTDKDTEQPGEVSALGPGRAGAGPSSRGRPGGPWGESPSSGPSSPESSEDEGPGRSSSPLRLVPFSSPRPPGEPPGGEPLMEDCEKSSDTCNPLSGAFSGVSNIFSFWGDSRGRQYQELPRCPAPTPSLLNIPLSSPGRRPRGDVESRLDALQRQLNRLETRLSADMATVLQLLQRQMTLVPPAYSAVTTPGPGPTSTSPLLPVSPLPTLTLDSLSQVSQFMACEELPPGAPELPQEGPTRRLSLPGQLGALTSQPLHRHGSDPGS

Row | Compound | LCK [1] | IC50 [3] | MIC [4] | fraction unbound [5] | Activity [6] | Papp B→A [8] | Papp A→B [9] | logD at 10000 µM [10] | bioavailability [13] | clearance [14] | further results
1 | COc1cnc2ccc(=O)n(CCN3CC[C@H](NCc4ccc5c(n4)NC(=O)CO5)[C@H](F)C3)c2c1 | 1.3 | 170 nM | 0.06 µg/mL (≈ 0.124 µM) | 0.48 | Active | 12.7 ×10⁻⁶ cm/s | 3.4 ×10⁻⁶ cm/s | 0.82 |  |  | Activity [2]: Active; fT>MIC [7]: 83%
2 | O=C1COc2ccc(CN[C@@H]3CCN(CCn4c(=O)ccc5ncc(F)cc54)C[C@@H]3F)nc2N1 | 1.3 | 350 nM | 0.13 µg/mL (≈ 0.276 µM) | 0.32 | Active | 11.2 ×10⁻⁶ cm/s | 7.6 ×10⁻⁶ cm/s | 0.47 | 87% | 87 mL/min/kg | fT>MIC [11]: 70%; log10cfu [12]: 1.2; Activity [15]: Dose-dependent effect; fAUC/MIC [16]: 129; log10cfu [17]: >3; Activity [18]: tde
3 | COc1cnc2ccc(=O)n(CCN3CCC(NCc4cnc(C)c(C#N)c4)CC3)c2c1 |  | 140 nM | 0.06 µg/mL (≈ 0.139 µM) | 0.23 |  | 8.3 ×10⁻⁶ cm/s | 10.5 ×10⁻⁶ cm/s | 1.07 | > 100% | 32 mL/min/kg | Activity [19]: 10%; Activity [20]: 70%; fAUC/MIC [21]: 54; fT>MIC [22]: 58%; log10cfu [23]: 0.5; inhibition [24]: Dose-dependent effect; IC50 [25]: 50600 nM; Activity [26]: Active

Reference: ChEMBL document CHEMBL3286091, “Novel N-linked aminopiperidine-based gyrase inhibitors with improved hERG and in vivo efficacy against Mycobacterium tuberculosis” (J Med Chem, 2014)
